From ChEMBL document CHEMBL1240389, “In vitro and in vivo activities of the novel anticytomegalovirus compound AIC246” (Antimicrob Agents Chemother, 2010)
Calls of active or inactive are those of the source. The rule behind the calls is not given here.

Key:
[1] = tested on: Human betaherpesvirus 5; experiment: Antiviral activity against human cytomegalovirus AD169 infected in NHDF at 10 times EC50 treated postinfection and measured after 7 days by GFP-based fluorescent reduction assay
[2] = tested on: Human betaherpesvirus 5; experiment: Antiviral activity against human cytomegalovirus AD169 infected in NHDF at 11 uM treated after 57 hrs postinfection measured after 7 days by GFP-based fluorescent reduction assay; format: functional, organism-based
[3] = Selectivity index, ratio of CC50 for HEL299 cells to EC50 for human cytomegalovirus infected in HEL299 cells; format: toxicity, cell-based, HEL 299; settings: read-out: Selectivity Index
How it was run: (§1)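 SI = CC₅₀/EC₅₀ in the same fibroblast type. EC₅₀: GFP-expressing HCMV AD169, 3-fold dilutions, 7 days at 37°C, GFP units by CCD camera. CC₅₀ run in parallel: 1.5 × 10⁴ cells/well overnight, 3-fold dilutions from 0.33 mM (DMSO constant 0.66%), 7 days, alamarBlue fluorescence as % of untreated cells; ≥3 runs in duplicate.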

[4] = Cytotoxicity against NHDF infected with human cytomegalovirus after 7 days by alamar blue assay; format: cell-based; settings: NHDF cells infected with human cytomegalovirus
How it was run: (§2)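 Fibroblasts seeded at 1.5 × 10⁴/well, incubated overnight, then given drug in 3-fold serial dilutions from 0.33 mM (DMSO constant 0.66%). After 7 days, alamarBlue added and fluorescence read; signal as % of untreated cell controls versus log concentration; CC50 from dose-response curves. At least three experiments with duplicates.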

[5] = Cytotoxicity against human MRC5 cells infected with human cytomegalovirus after 7 days by alamar blue assay; format: cell-based
How it was run: as §2

[6] = Selectivity index, ratio of CC50 for human MRC5 cells to EC50 for human cytomegalovirus infected in human MRC5 cells; format: toxicity, cell-based; settings: MRC5 cells infected with human cytomegalovirus, read-out: Selectivity Index
How it was run: as §1

[7] = Selectivity index, ratio of CC50 for human HS27 cells to EC50 for human cytomegalovirus infected in human HS27 cells; format: toxicity, cell-based; settings: HS27 cells infected with human cytomegalovirus, read-out: Selectivity Index
How it was run: as §1

[8] = Cytotoxicity against HEL299 cells infected with human cytomegalovirus after 7 days by alamar blue assay; format: cell-based, HEL 299
How it was run: as §2

[9] = Cytotoxicity against HLF infected with human cytomegalovirus after 7 days by alamar blue assay; settings: HLF cells infected with human cytomegalovirus
How it was run: as §2

[10] = Cytotoxicity against human HS27 cells infected with human cytomegalovirus after 7 days by alamar blue assay; format: cell-based
How it was run: as §2

Structure (SMILES)	Activity [1]	Activity [2]	selectivity ratio [3]	CC50 at 168 h [4] [µM]	CC50 at 168 h [5] [µM]	selectivity ratio [6]	selectivity ratio [7]	CC50 at 168 h [8] [µM]	CC50 at 168 h [9] [µM]	CC50 at 168 h [10] [µM]
CN(C)c1cccc2c(S(=O)(=O)Nc3ccc(NC(=O)C(C)(C)CO)cc3)cccc12	Active	inactive	–	–	–	–	–	–	–	–
Nc1nc(O)c2ncn(COC(CO)CO)c2n1 [GANCICLOVIR]	–	–	> 139	> 333	> 333	> 202	> 1040	> 333	> 333	> 333
